Test results taken from ChEMBL document CHEMBL1126289, “Analogues of the muscarinic agent 2'-methylspiro[1-azabicyclo[2.2.2]octane-3,4'-[1,3]dioxolane]: synthesis and pharmacology” (J Med Chem, 1992).
pEC50, pKi: −log10 of the molar value.

Columns and labels:
Cavia porcellus [1] = organism: Cavia porcellus; test: In vitro antagonistic activity on isolated guinea pig urinary bladder; format: functional
Method in brief: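 Bladder smooth-muscle strips from male guinea pigs (~300 g) in Krebs-Henseleit, pH 7.4, carbogen-gassed, 37 °C, ~5 mN resting tension, stabilized ≥45 min; isometric tension recorded. A control cumulative carbachol curve was run, then washout and ≥15 min rest. A fixed test-compound concentration was incubated 60 min before a second carbachol curve. Carbachol EC50s were read graphically and dose ratios calculated to give KB; 2–8 experiments.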

Cavia porcellus [2] = organism: Cavia porcellus; test: Maximum response relative to that elicited by carbachol in guinea pig ileum was determined; format: functional
Method in brief: (§1)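 Longitudinal ileal muscle strips from male guinea pig were held in Krebs-Henseleit (pH 7.4, carbogen) at 37 °C under about 5 mN tension and recorded isometrically. Single agonist concentrations were added, with washout and rest between each. EC50 was read graphically. Emax was expressed as percent of the carbachol maximum. Low-efficacy agents were estimated from pooled curves of at least two experiments.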

Cavia porcellus [3] = organism: Cavia porcellus; test: In vitro agonistic activity on isolated guinea pig ileum; format: functional; method in brief: as §1
[4] = target: T1, Muscarinic acetylcholine receptor M3 (Cavia porcellus, UniProt Q8VH26); test: Compound was evaluated for its binding affinity against muscarinic acetylcholine receptor M3 in guinea pig parotid gland using (-)-[3H]-QNB as radioligand; format: tissue-based
Method in brief: (§2)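 Male guinea pig parotid gland homogenate was prepared in 50 mM Na/K phosphate pH 7.4 with 1 mM PMSF (protein ≤0.3 mg/mL). Triplicates were incubated with 2 nM (final) (−)-[3H]QNB at 25 °C for 210 min, with nonspecific binding defined by 10 µM atropine. Samples were separated by centrifugation and counted by scintillation. Ki came from graphical IC50 corrected by the Jacobs method, from 2–3 experiments.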

[5] = target: T1, Muscarinic acetylcholine receptor M3; test: Compound was evaluated for its binding affinity against Muscarinic acetylcholine receptor M3 in guinea pig parotid gland using (-)-[3H]-QNB as radioligand; format: tissue-based; method in brief: as §2
[6] = target: T1, Muscarinic acetylcholine receptor M3; test: Compound was evaluated for its binding affinity against muscarinic acetylcholine receptor M3 n guinea pig parotid gland using (-)-[3H]-QNB as radioligand; format: tissue-based; method in brief: as §2

T1 sequence (Q8VH26 whole entry): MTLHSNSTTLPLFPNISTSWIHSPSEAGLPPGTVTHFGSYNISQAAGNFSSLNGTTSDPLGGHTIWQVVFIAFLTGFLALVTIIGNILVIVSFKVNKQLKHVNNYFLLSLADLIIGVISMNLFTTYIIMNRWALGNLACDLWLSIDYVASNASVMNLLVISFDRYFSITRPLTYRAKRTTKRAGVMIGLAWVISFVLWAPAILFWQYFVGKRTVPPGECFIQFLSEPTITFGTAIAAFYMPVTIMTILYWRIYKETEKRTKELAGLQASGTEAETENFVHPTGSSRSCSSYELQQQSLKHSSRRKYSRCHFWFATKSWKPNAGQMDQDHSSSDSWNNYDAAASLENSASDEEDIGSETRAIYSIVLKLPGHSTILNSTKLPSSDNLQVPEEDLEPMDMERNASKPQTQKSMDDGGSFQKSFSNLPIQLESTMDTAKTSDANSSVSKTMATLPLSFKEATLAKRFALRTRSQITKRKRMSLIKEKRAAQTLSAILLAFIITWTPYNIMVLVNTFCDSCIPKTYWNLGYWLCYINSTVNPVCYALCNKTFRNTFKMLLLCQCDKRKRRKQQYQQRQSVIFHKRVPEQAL

SMILES	pEC50 (Cavia porcellus [1])	Emax (Cavia porcellus [2])	pEC50 (Cavia porcellus [3])	pKi [4]	Kb (Cavia porcellus [1])	pKi [5]	pKi [6]
C[N+](C)(C)CCOC(N)=O [CARBACHOL]	5.77	100%	6.77	–	–	–	–
C[C@@H]1C[C@@]2(CO1)CN1CCC2CC1	–	7%	4.92	4.48	19 µM	–	–
C[C@H]1OC[C@@]2(CN3CCC2CC3)O1	–	91%	5.22	4.82	4.8 µM	–	–
C[C@H]1C[C@@]2(CO1)CN1CCC2CC1	–	25%	3.82	–	30 µM	4.59	–
C[C@@H]1CC[C@@]2(CN3CCC2CC3)O1	–	20%	4.52	–	90 µM	4.11	–
C[C@@H]1OC[C@@]2(CN3CCC2CC3)O1	–	24%	4.77	4.60	13 µM	–	–
C1OCC2(CN3CCC2CC3)O1 (stereo not given)	–	45%	4.00	4.07	122 µM	–	–
CC1(C)OCC2(CN3CCC2CC3)O1 (stereo not given)	–	14%	4.66	–	41 µM	–	4.41
C[C@H]1CC[C@@]2(CN3CCC2CC3)O1	–	29%	4.92	4.46	93 µM	–	–
